Source: ChEMBL document CHEMBL1123435, “Synthesis of 11H-pyridocarbazoles and derivatives. Comparison of their DNA binding and antitumor activity with those of 6H- and 7H-pyridocarbazoles” (1986)

Key:
Calf thymus DNA = assay: Binding affinity towards calf thymus DNA, at pH 5; type: nucleic-acid assay; details: Bos taurus
Outline: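 Affinity for sonicated calf thymus DNA determined by ethidium bromide competition by fluorescence. Four cells were run together: buffer, DNA (1.5 μg/mL), and drug at 3 and 6 μg/mL plus DNA. Ethidium bromide (50 μg/mL of buffer) was added in aliquots, and apparent constants were derived from Scatchard plots of competition. Where a ligand fluoresces strongly when bound, direct fluorometric titration was used instead.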

L1210 [1] = assay: Dose required to inhibit the cloning efficiency to a factor of 0.37 after 24-h exposure to the drug; type: functional; details: Mus musculus, L1210, 24 h
Outline: (§1)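 Exponentially growing L1210 cells (1 × 10⁵/mL) in RPMI 1640 with 10% fetal calf serum were exposed to the drug for 24 h at 37 °C. They were then diluted to 250 and 500 cells/mL and plated in Noble agar. After 14 days at 37 °C in 5% CO2, colonies >0.2 mm were counted, in triplicate per concentration. CE37 (cloning efficiency reduced to 0.37) was read from dose-response curves.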

L1210 [2] = assay: Inhibitory activity against L1210 cell culture; type: functional; details: Mus musculus, read-out: ED50 (the source's name)
Outline: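 L1210 cells in exponential growth (1 × 10⁵/mL) were held for 24 h at 37 °C in RPMI 1640 with 10% fetal calf serum across a range of drug concentrations. Total cells were counted electronically. Duplicate treated cultures were expressed as a percentage of triplicate untreated controls. ED50 came from linear regression of percent residual cells against concentration on a semilog scale.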

L1210 [3] = assay: Dose required to inhibit the cloning efficiency to a factor of 0.37 after 24-h exposure to the drug in L1210 cell; type: functional; details: Mus musculus, L1210, 24 h; outline: as §1

Structure (SMILES)	K app (Calf thymus DNA) [M⁻¹]	EC37 (L1210 [1]) [µg/mL]	EC50 (L1210 [2]) [µg/mL]	EC37 (L1210 [3]) [µg/mL]
c1cnc2c(c1)ccc1c3ccccc3[nH]c12	100000	–	–	–
COc1ccc2[nH]c3c(ccc4cccnc43)c2c1	100000	–	–	–
Cc1cc2c3cc(O)ccc3[nH]c2c2c[n+](C)ccc12.[I-]	1e+06	> 1	> 1	–
COc1ccc2[nH]c3c4cc[n+](C)cc4ccc3c2c1.[I-]	25000	> 1	> 1	–
COc1ccc2[nH]c3ccc4cc[n+](C)cc4c3c2c1.[I-]	300000	–	0.38	–
Cc1cc2c3ccccc3[nH]c2c2c[n+](C)ccc12.[I-]	100000	> 1	> 1	–
C[n+]1ccc2ccc3[nH]c4ccc(O)cc4c3c2c1.[I-]	180000	–	0.12	–
C[n+]1ccc2c(ccc3c4ccccc4[nH]c23)c1.[I-]	20000	> 1	> 1	–
CC(=O)[O-].Cc1c2cc[n+](C)cc2c(C)c2c1[nH]c1ccc(O)cc12 [ELLIPTINIUM ACETATE]	1.3e+06	0.013	0.06	–
C[n+]1cccc2c3[nH]c4ccc(O)cc4c3ccc21.[I-]	100000	> 1	> 1	–
CC(=O)[O-].Cc1c2cc[n+](C)cc2c(C)c2c1[nH]c1ccccc12	230000	–	0.544	0.4
COc1ccc2[nH]c3c(ccc4c3ccc[n+]4C)c2c1	60000	–	–	–
C[n+]1cccc2c3[nH]c4ccccc4c3ccc21.[I-]	10000	> 1	> 1	–
Cl.Oc1ccc2[nH]c3c(ccc4cccnc43)c2c1	20000	> 1	> 1	–
COc1ccc2[nH]c3c4c[n+](C)ccc4c(C)cc3c2c1	100000	–	–	–
